Measurements as given in ChEMBL document CHEMBL5712918, “Targeting methyltransferase PRMT5 retards the carcinogenesis and metastasis of HNSCC via epigenetically inhibiting Twist1 transcription” (Neoplasia, 2020).
Active and inactive are the calls of the source. The calls are words filed in the database; no cut-off is given here.

What was measured:
Rattus norvegicus [1] = experiment: Antitumor activity against 4-Nitroquinoline-1-Oxide induced cancer Sprague-Dawley rat carcinogenic model assessed as cancer area of tongue tissue at 30 mg/kg, iv administered on week 12 and measured on week 22 (reference value: 80%); type: functional; settings: time 10 weeks
HSC-6 [2] = experiment: Antimigratory activity against human HSC-6 cells assessed as reduction in cell migration at 10 uM for 4 days by transwell assay; type: functional, cell-based; settings: time 4.0 day
Summary of the method: (§1)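 Transwell migration and invasion with 8-μm pore inserts. HSC6 or SCC25 cells, including lines stably overexpressing Flag-Twist1, treated at 10 μM for 4 days. Mean ± SD of three independent experiments, one-way ANOVA.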

[3] = target: Protein arginine N-methyltransferase 5 (Homo sapiens) (UniProt O14744); experiment: Inhibition of PRMT5 in human SCC-25 cells assessed as reduction in WDR5 occupancy in Twist1 promoter region at 10 uM incubated for 4 days by Chip-qPCR analysis; type: cell-based; settings: time 4.0 day
Summary of the method: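 SCC25 cells exposed to inhibitor at 10 μM for 4 days. ChIP used a commercial kit with anti-WDR5 or anti-Set1 (1:50), and binding at the Twist1 promoter was quantified by qPCR. Mean ± SD of three independent experiments, Student's t test.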

Rattus norvegicus [4] = experiment: Antitumor activity against 4-Nitroquinoline-1-Oxide induced cancer Sprague-Dawley rat carcinogenic model assessed as reduction in lesion area of tongue tissue at 30 mg/kg, iv administered on week 12 and measured on week 22; type: functional, organism-based; settings: time 10.0 weeks
HSC-6 [5] = experiment: Antiproliferative activity against human HSC-6 cells assessed as reduction in cell vaibility at 1 to 10 uM by CCK-8 assay; type: functional, cell-based; settings: dose 1-10 µM
Summary of the method: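 Proliferation of HSC6 and SCC25 cells read by CCK-8 conversion. Mean ± SD of three independent experiments, Student's t test.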

[6] = target: Protein arginine N-methyltransferase 5 (Homo sapiens) (UniProt O14744); experiment: Inhibition of PRMT5 in human SCC-25 cells over expressing Twist1 assessed as increase in N-cadherin protein level at 10 uM incubated for 4 days by immunoblot analysis; type: cell-based; settings: time 4.0 day
Summary of the method: (§2)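 SCC25 cells stably overexpressing Flag-tagged Twist1 were treated with or without 10 μM inhibitor for 4 days, then immunoblotted for Twist1, N-cadherin and E-cadherin.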

[7] = target: Protein arginine N-methyltransferase 5 (Homo sapiens) (UniProt O14744); experiment: Inhibition of PRMT5 in human SCC-25 cells over expressing Twist1 assessed as decrease in E-cadherin protein level at 10 uM incubated for 4 days by immunoblot analysis; type: cell-based; settings: time 4.0 day; summary of the method: as §2
SCC-25 [8] = experiment: Antimigratory activity against human SCC-25 cells assessed as reduction in cell invasion after 48 hrs incubated for 48 hrs by transwell assay; type: functional, cell-based
[9] = target: Protein arginine N-methyltransferase 5 (Homo sapiens) (UniProt O14744); experiment: Inhibition of PRMT5 in human SCC-25 cells assessed as reduction in Twist1 mRNA expression at 10 uM incubated for 4 days by RT-qPCR analysis; type: cell-based; settings: time 4.0 day
Summary of the method: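 HSC6 or SCC25 cells exposed to 10 μM for 4 days. Twist1 mRNA measured by quantitative RT-PCR. Mean ± SD of three independent experiments, Student's t test.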

[10] = Toxicity in BALB/c nude mouse xenografted with human HSC6 cells assessed as effect on body weight at 15 to 30 mg/kg; type: organism-based; settings: in vivo, dose 15-30 mg/kg
Summary of the method: (§3)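 Subcutaneous xenograft in 4-week-old BALB/c nude mice given 6 × 10^7 HSC6 cells into the back. Groups were control, 15 mg/kg and 30 mg/kg. Body weight was monitored and major organs were examined for toxicity.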

[11] = target: Protein arginine N-methyltransferase 5 (Homo sapiens) (UniProt O14744); experiment: Inhibition of PRMT5 in human SCC-25 cells assessed as reduction in Twist1 protein expression at 10 uM incubated for 4 days by western blot analysis; type: cell-based; settings: time 4.0 day
Summary of the method: (§4)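 HSC6 or SCC25 cells treated with 10 μM for 4 days. E-cadherin, N-cadherin and Twist1 proteins detected by immunoblot.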

[12] = target: Protein arginine N-methyltransferase 5 (Homo sapiens) (UniProt O14744); experiment: Inhibition of PRMT5 in human HSC-6 cells assessed as reduction in Twist1 protein expression at 10 uM incubated for 4 days by western blot analysis; type: cell-based; settings: time 4.0 day; summary of the method: as §4
[13] = Toxicity in BALB/c nude mouse xenografted with human tongue squamous carcinoma cells assessed as effect on liver morphology at 30 mg/kg; type: organism-based; settings: in vivo
Rattus norvegicus [14] = experiment: Antitumor activity against 4-Nitroquinoline-1-Oxide induced cancer Sprague-Dawley rat carcinogenic model assessed as dysplasia area of tongue tissue at 30 mg/kg, iv administered on week 12 and measured on week 22 (reference value: 13.3%); type: functional; settings: time 10 weeks
[15] = Toxicity in BALB/c nude mouse xenografted with human HSC6 cells assessed as effect on liver morphology at 15 to 30 mg/kg; type: organism-based; settings: in vivo, dose 15-30 mg/kg; summary of the method: as §3
[16] = Toxicity in BALB/c nude mouse xenografted with human squamous carcinoma cells assessed as effect on body weight at 30 mg/kg; type: organism-based; settings: in vivo
[17] = target: Protein arginine N-methyltransferase 5 (Homo sapiens) (UniProt O14744); experiment: Inhibition of PRMT5 in human SCC-25 cells assessed as reduction in H3R2me2 enrichment in Twist1 promoter region at 10 uM incubated for 4 days by Chip-qPCR analysis; type: cell-based; settings: time 4.0 day
Summary of the method: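 ChIP-qPCR at the Twist1 promoter after 4 days at 10 μM in HSC6 or SCC25 cells. Antibody ratios: H3R2me2s 1:100, H4R3me2s 1:100, WDR5 1:50, Set1 1:50; ChIP assay kit protocol. Mean ± SD of three independent experiments, Student's t test.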

[18] = Toxicity in BALB/c nude mouse xenografted with human tongue squamous carcinoma cells assessed as effect on kidney morphology at 30 mg/kg; type: organism-based; settings: in vivo
SCC-25 [19] = experiment: Anti-invasive activity against human SCC-25 cells assessed as reduction in cell invasion at 10 uM for 4 days by transwell assay; type: functional, cell-based; settings: time 4.0 day; summary of the method: as §1
HSC-6 [20] = experiment: Antitumor activity against human HSC-6 cells xenografted in BALB/c nude mouse model of orthotopic tumor assessed as as reduction in distant metastasis in lung at 30 mg/kg by H and E analysis; type: functional, organism-based
[21] = target: Protein arginine N-methyltransferase 5 (Homo sapiens) (UniProt O14744); experiment: Inhibition of PRMT5 in human SCC-25 cells assessed as reduction in H3R8me2 protein expression at 10 uM incubated for 4 days by western blot analysis; type: cell-based; settings: time 4.0 day
[22] = target: Protein arginine N-methyltransferase 5 (Homo sapiens) (UniProt O14744); experiment: Inhibition of PRMT5 in human SCC-25 cells assessed as increase in E-cadherin protein expression level at 10 uM incubated for 4 days by western blot analysis; settings: time 4.0 day
HSC-6 [23] = experiment: Anti-invasive activity against human HSC-6 cells assessed as reduction in cell invasion after 48 hrs incubated for 48 hrs by transwell assay; type: functional, cell-based
Rattus norvegicus [24] = experiment: Antitumor activity against 4-Nitroquinoline-1-Oxide induced cancer Sprague-Dawley rat carcinogenic model assessed as reduction in number of Twist1 positive cells at 30 mg/kg, iv administered on week 12 and measured on week 22 by IHC assay; type: functional, organism-based; settings: time 10.0 weeks
Summary of the method: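 4NQO-induced SD rat tongue lesions (0.002% 4NQO in drinking water for 12 weeks; tail-vein 30 mg/kg from week 12; killed at week 22). IHC with Twist1 antibody 1:250. Percentage of positive cells from 5 random fields per sample. Groups n = 11/6, mean ± SD, Student's t test.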

SCC-25 [25] = experiment: Antimigratory activity against human SCC-25 cells assessed as reduction in cell migration after 48 hrs incubated for 48 hrs by transwell assay; type: functional, cell-based
[26] = target: Protein arginine N-methyltransferase 5 (Homo sapiens) (UniProt O14744); experiment: Inhibition of PRMT5 in human SCC-25 cells assessed as increase in E-cadherin protein expression level at 10 uM incubated for 4 days by western blot analysis; type: cell-based; settings: time 4.0 day; summary of the method: as §4
[27] = target: Protein arginine N-methyltransferase 5 (Homo sapiens) (UniProt O14744); experiment: Inhibition of PRMT5 in human SCC-25 cells assessed as reduction in H3R2me2 protein expression at 10 uM incubated for 4 days by western blot analysis; type: cell-based; settings: time 4.0 day

Sequence of Protein arginine N-methyltransferase 5 (Homo sapiens) (O14744 whole entry): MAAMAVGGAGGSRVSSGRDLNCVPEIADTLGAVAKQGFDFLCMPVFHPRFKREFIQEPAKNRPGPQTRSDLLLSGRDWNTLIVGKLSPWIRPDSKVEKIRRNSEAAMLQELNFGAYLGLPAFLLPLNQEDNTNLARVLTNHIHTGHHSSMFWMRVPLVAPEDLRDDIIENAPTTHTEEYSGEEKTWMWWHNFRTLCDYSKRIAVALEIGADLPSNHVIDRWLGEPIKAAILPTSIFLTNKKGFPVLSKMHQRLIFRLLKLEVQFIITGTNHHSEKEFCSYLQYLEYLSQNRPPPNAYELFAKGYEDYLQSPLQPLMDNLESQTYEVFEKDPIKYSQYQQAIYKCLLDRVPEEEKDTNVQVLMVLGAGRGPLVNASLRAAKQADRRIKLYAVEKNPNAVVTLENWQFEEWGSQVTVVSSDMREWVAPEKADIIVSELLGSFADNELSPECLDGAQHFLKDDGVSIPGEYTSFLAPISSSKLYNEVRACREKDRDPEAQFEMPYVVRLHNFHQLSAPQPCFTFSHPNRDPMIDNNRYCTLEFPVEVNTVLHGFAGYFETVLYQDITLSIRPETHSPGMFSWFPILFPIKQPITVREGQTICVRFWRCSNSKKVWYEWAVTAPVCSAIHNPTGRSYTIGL

inhibition [3]: Active
inhibition [6]: inactive
inhibition [7]: inactive
inhibition [9]: Active
inhibition [11]: Active
inhibition [12]: Active
inhibition [17]: Active
inhibition [21]: Active
inhibition [22]: Active
inhibition [26]: Active
inhibition [27]: Active
Structure (SMILES): O=C(NC[C@H](O)CN1CCc2ccccc2C1)c1cc(NC2COC2)ncn1
Activity (Rattus norvegicus [1]): 46.2%
Activity (HSC-6 [2]): Active
Activity (Rattus norvegicus [4]): Active
Activity (HSC-6 [5]): Active
Activity (SCC-25 [8]): Active
Activity [10]: Non-Toxic
Activity [13]: Non-Toxic
Activity (Rattus norvegicus [14]): 15.4%
Activity [15]: Non-Toxic
Activity [16]: Non-Toxic
Activity [18]: Non-Toxic
Activity (SCC-25 [19]): Active
Activity (HSC-6 [20]): Active
Activity (HSC-6 [23]): Active
Activity (Rattus norvegicus [24]): Active
Activity (SCC-25 [25]): Active
